RGS4 inh: inhibitors of human RGS4. B-score at 10 µM. HEK293 M3R/RGS4 inducible, Fluo-4 calcium flux; hits give high values; triggered by carbachol at its EC20. AID 463165. P49798. 0.45% of 310,000 active;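 active means B-score, a plate-corrected calcium signal, over three deviations above library mean, with baseline fluorescence within five deviations of library mean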;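 further: RGS4 expression induced by doxycycline in cells with stable M3 receptor; B-score is computed from the integrated fluorescence ratio over baseline after carbachol; higher B-score means a larger calcium signal and so more RGS4 inhibition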
Target sequence (P49798 whole entry, looked up): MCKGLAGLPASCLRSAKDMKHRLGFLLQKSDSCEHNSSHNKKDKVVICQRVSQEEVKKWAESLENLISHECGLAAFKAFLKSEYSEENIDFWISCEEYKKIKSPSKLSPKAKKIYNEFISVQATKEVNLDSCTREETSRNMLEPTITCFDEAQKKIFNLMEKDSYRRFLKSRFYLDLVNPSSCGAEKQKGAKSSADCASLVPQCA
MrgX1 agonist: activates human MrgX1 receptor signaling | MrgX1-HEK293 cells, Fluo-4 calcium fluorescence, agonist mode; hits give high values | AID 588627 | B-score at 10 µM | Q96LB2 | 0.44% of 310,000 active;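 active means calcium response B-score plate-corrected fluorescence ratio at least 3 library SD, with starting fluorescence B-score inside 5 SD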
Target sequence (Q96LB2 whole entry, looked up): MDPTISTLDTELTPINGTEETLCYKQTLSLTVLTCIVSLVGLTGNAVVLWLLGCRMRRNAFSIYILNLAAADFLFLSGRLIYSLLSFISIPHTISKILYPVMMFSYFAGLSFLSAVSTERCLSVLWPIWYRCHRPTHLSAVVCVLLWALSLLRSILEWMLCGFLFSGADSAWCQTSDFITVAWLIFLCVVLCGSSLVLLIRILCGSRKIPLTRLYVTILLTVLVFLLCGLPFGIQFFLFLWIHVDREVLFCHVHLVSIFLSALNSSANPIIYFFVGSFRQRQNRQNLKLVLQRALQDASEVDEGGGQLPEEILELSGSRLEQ
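System – MrgX1-expressing HEK293 cells · Incubation – cells plated overnight, dye loaded 0.5 h 37 °C, 0.5 h room temperature · Technique – kinetic Fluo-4 NW fluorescence of intracellular calcium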
RGS4 act: RGS4 potentiation or activation. 0.92% of 310,000 active. AID 463111. B-score at 10 µM. HEK293 M3R/inducible RGS4, carbachol calcium flux Fluo4; hits give low values;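 active means B-score of the integrated calcium signal more than 4 SD below the library mean, with starting fluorescence not abnormally high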;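 further: negative B-score means reduced calcium response which marks RGS4 activation or potentiation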
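System – HEK293 FlpIn-TREx cells, stable M3R, doxycycline-inducible RGS4 · Reagent – ECmax carbachol challenge · Times – compound preincubation 20 min at room temperature before agonist · Technique – Fluo4 fluorescence kinetic imaging of calcium · Measure – B score of integrated Fluo4 ratio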
MrgX1 allo act: allosterically activates human MrgX1 receptor signaling | Q96LB2 | MrgX1-HEK293, Fluo-4 calcium flux, FDSS; hits give high values | B-score at 10 µM | 0.63% of 310,000 active | AID 588675;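 active means plate-corrected calcium response at least 3 library SD above typical, normal starting fluorescence, not activating the receptor alone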;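 further: compound read alongside a low EC10 to EC30 dose of BAM8-22 agonist; peak minus trough fluorescence over baseline measured at the second addition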
MrgX1 antagonist: human MrgX1 receptor antagonism, primary screen; B-score at 10 µM; 1.3% of 310,000 active; AID 588676; MRGX1-HEK293 calcium flux, Fluo-4, BAM8-22 antagonism; hits give low values; Q96LB2;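 active means calcium-response B-score plate-corrected more than 3 library SD below zero, starting fluorescence within 5 deviations, no agonist response on first addition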;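 further: peak minus trough fluorescence over baseline after final BAM8-22 challenge near maximal dose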
RGS4 inh valid: validation of RGS4 inhibitors. shares compounds with RGS4 inh. HEK293 M3R/RGS4, carbachol calcium Fluo-4 fluorescence; carbachol added at its EC20; 0 = buffer wells, 100 = carbachol control. calcium response, % at 10 µM. 65% of 1,700 active. AID 492999;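 active means duplicate-averaged calcium response above the buffer-only control mean plus 5 SD of those controls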;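 further: integrated fluorescence ratio F max minus min over baseline F0; higher response in RGS4-induced cells means RGS4 inhibition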
M3R Ca ctr: non-induced cell nonspecific activity of RGS4 inhibitors; 20% of 1,900 active; shares compounds with RGS4 inh; activity (percent), % at 10 µM; HEK293 M3R non-induced, carbachol calcium Fluo-4; submaximal (EC20) carbachol stimulus; buffer wells 0%, carbachol control wells 100%; call rule not given here;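 further: RGS4 induction absent so cells express M3R without RGS4; higher means more calcium signal and flags a non-specific hit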
M3R basal Ca ctr: second RGS4 inhibitor counter-screen in uninduced cells lacking carbachol | calcium response (agonist-mode artifact), % at 10 µM | HEK293 M3R/RGS4 non-induced, Fluo-4 calcium, no carbachol; normalised: buffer wells 0%, carbachol wells 100% | AID 493001 | shares compounds with RGS4 inh | 22% of 1,900 active;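 active means duplicate-averaged calcium rise in uninduced cells above buffer wells' mean plus 5 SD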
* hit, by the source's call; i = inactive; nt = no result given. An excerpt weighted towards active compounds, which were near 3.5% of everything screened.

SMILES	RGS4 inh	MrgX1 agonist	RGS4 act	MrgX1 allo act	MrgX1 antagonist	RGS4 inh valid	M3R Ca ctr	M3R basal Ca ctr
CCCCC1=CC2=C(c3ccco3)C(=O)C(C)(OC(=O)c3ccc(OC)cc3)C(=O)C2=CN1C1CCCC1 (configuration not stated)	i	i	i	i	i	i	i	102%*
CC(=O)N=C1C=CC(=CN(O)C(C)(C)Cc2ccccc2)C=C1	i	i	i	i	i	nt	nt	nt
Cc1c(OCC(=O)N[C@@H](CSCc2ccccc2)C(=O)O)ccc2c3c(c(=O)oc12)CCC3	4.9*	nt	i	nt	nt	i	i	i
CC1(C)CC(=O)c2sc(NC(=O)CCS(=O)(=O)c3ccccc3)nc2C1	4.7*	i	i	i	i	7.5%*	i	i
Cc1c(NC(=O)Cc2noc3ccccc23)cccc1[N+](=O)[O-]	i	i	i	i	i	nt	nt	nt
O=C(CSc1nc2ccccc2c(=O)n1Cc1ccco1)c1ccccc1	i	i	i	i	i	nt	nt	nt
CC(C)COc1ccc(C(=O)Nc2ccc([N+](=O)[O-])cc2)cc1	i	i	i	i	i	nt	nt	nt
O=C(/C=C/NNC(=O)c1ccc(Cl)cc1)c1ccccc1	6.1*	i	i	i	i	i	i	i
O=S(=O)(NCc1cccnc1)c1ccc2ccccc2c1	i	i	i	i	i	nt	nt	nt
CCOc1ccc(-c2c(C(=O)N/N=C/c3ccc(O)cc3)nnn2-c2nonc2N)cc1	i	i	i	i	i	nt	nt	nt
N#Cc1c(NC(=O)CSc2ncn[nH]2)sc2c1CCCCC2	i	i	i	i	i	nt	i	i
CSc1nc(-c2ccco2)cc(C(F)(F)F)c1C#N	i	i	i	i	i	nt	nt	nt
O=C(NCc1cccnc1)/C(=C/c1ccccc1)NC(=O)c1ccccc1	5.2*	i	i	i	i	i	i	i
COc1ccc(CNC(=O)CCNS(=O)(=O)c2ccc(Cl)cc2)cc1	i	i	i	i	i	nt	i	i
NC(=O)C1=NOC(CNc2ncc(C(F)(F)F)cc2Cl)C1 (configuration not stated)	i	i	i	i	i	i	i	i
CC1=CC(=O)C=C(C)C1=NOS(=O)(=O)c1ccccc1	i	nt	i	nt	nt	nt	nt	nt
CN(C(=O)C1CCCCC1)C1(C)CCS(=O)(=O)C1 (configuration not stated)	i	i	i	i	i	nt	nt	nt
COc1ccc(/C=C2\SC(c3ccc(C)cc3)=NC2=O)cc1OC	i	i	i	i	i	nt	nt	nt
COc1ccc(C2=NN(C(=O)CCC(=O)O)C(c3ccccc3F)C2)cc1 (configuration not stated)	i	i	i	i	i	nt	nt	nt
COc1ccc(S(=O)(=O)N2CCN(c3ccc4nnc(-c5ccc(F)cc5)n4n3)CC2)cc1	i	i	i	i	i	nt	32%*	i
C/C(=N\NC(=O)c1c(Cl)cnn1C)c1ccc(NC(=O)c2ccncc2)cc1	9.6*	i	i	i	i	i	i	i
O=[N+]([O-])c1ccc(N2CCOCC2)cc1O	i	i	i	i	i	nt	nt	nt
Cc1ccc(NC(=O)CN(C)C(=O)Cn2cc(C(F)(F)F)cc(Cl)c2=O)cc1	5.5*	i	i	i	i	i	i	i
COc1ccccc1/C=C/C=N/n1c(-c2cc(C)[nH]n2)n[nH]c1=S	i	i	i	i	i	nt	i	i
N#Cc1c(N2C(=O)Nc3ccccc3N2O)sc2c1CCCCCC2	5.2*	i	i	i	i	16%*	42%*	i
SMILES	RGS4 inh	MrgX1 agonist	RGS4 act	MrgX1 allo act	MrgX1 antagonist	RGS4 inh valid	M3R Ca ctr	M3R basal Ca ctr
CC(=O)C1=C(O)C(=O)N(c2ccc(Br)cn2)C1c1ccc(Br)cc1 (configuration not stated)	i	i	i	i	i	nt	nt	nt
FC(F)(F)c1cc(CCN2CCNC[C@H]2Cc2cccc3ccccc23)cc(C(F)(F)F)c1	5.1*	i	i	i	i	7.0%*	i	i
CCOc1ccc2cc(/C=C/C(=O)c3ccco3)c(Cl)nc2c1	i	i	i	i	i	i	i	40%*
CC1=NN(c2ccc(C)cc2C)C(=O)C1C(c1cccc(O)c1)C1C(=O)N(c2ccc(C)cc2C)N=C1C (configuration not stated)	5.3*	i	i	i	i	14%*	50%*	i
CC(=O)Nc1ccc2c(c1)nc(CCNC(=O)c1ccco1)n2C	i	i	i	i	i	i	i	i
O=C(N/N=C/c1c[nH]c2ccccc12)c1[nH]c2ccc(Br)cc2c1-c1ccccc1	7*	nt	i	nt	nt	18%*	28%*	i
OC(COc1ccc2ccccc2c1Br)Cn1cnc(-c2ccccc2)c1 (configuration not stated)	9.3*	i	i	i	i	10%*	i	i
CC(=O)C1=C(O)C(=O)N(c2cc(C(C)(C)C)on2)C1c1ccc(Br)cc1 (configuration not stated)	7.8*	i	i	i	i	44%*	30%*	i
O=C(NCC(=O)N1CCN(c2ccccc2)CC1)c1cccs1	i	i	i	i	i	nt	nt	nt
COc1ccc(C)cc1NS(=O)(=O)c1ccc(NC(=O)CN(c2cc([N+](=O)[O-])ccc2C)S(C)(=O)=O)cc1	i	i	i	i	i	nt	i	i
COc1ccc(-c2csc(NC(=O)CSc3n[nH]c(N)n3)n2)cc1	i	i	i	i	i	nt	nt	nt
Cc1ccc(S(=O)(=O)N(C)C)cc1NC(=O)COC(=O)Cc1ccsc1	i	i	i	i	i	nt	nt	nt
